Consider 20 compounds from ChEMBL document CHEMBL2062436, “Design, synthesis, and antiviral evaluation of purine-β-lactam and purine-aminopropanol hybrids” (J Med Chem, 2012).

Each structure is given as a SMILES string. Activity calls are given as the source filed them. The rule behind the calls is not given here.

One data set deals with Hepatitis C virus. Kind of data set: Antiviral activity against Hepatitis C virus infected in […] cells by luciferase assay. The class given is functional, organism-based. The conditions noted are these: Hepacivirus hominis.
The next data set relates to dengue virus type 2. As to the kind of experiment: Antiviral activity against Dengue virus 2 assessed as inhibition of virus-induced cytopathic effect by cell-based assay. The class given is functional, organism-based. (Protection from cytopathic effect is a common read-out in antiviral testing.)
The subject of data set [1] is Human immunodeficiency virus 1. Kind of data set: Antiviral activity against Human immunodeficiency virus 1 3B infected in MT4 cells by fluorescence analysis. The class given is functional, organism-based.
Data set [2] has as its system unidentified influenza virus. Kind of data set: Antiviral activity against unidentified influenza virus assessed as inhibition of virus-induced cytopathic effect by cell-based assay. The class given is functional, organism-based.
Data set [3] in a line: Selectivity index, ratio of CC50 for HepG2 cells to EC50 for Hepatitis B virus. In kind it is toxicity, cell-based. The following applies: human, read-out: Ratio CC50/EC50. The method, boiled down: (§1)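 Ratio of CC50 to EC50. CC50 is the 50% cytotoxic concentration. EC50 is the concentration giving 50% inhibition of the virus-reduced signal relative to the uninfected cell control.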

Another data set deals with Hepatitis B virus. As to the kind of experiment: Antiviral activity against Hepatitis B virus infected in HepG2(2.2.15) by PCR analysis. In kind it is functional, organism-based.
A short description of data set [4]: Cytotoxicity against human HepG2 cells by resazurin assay. In kind it is cell-based. (In general: Resazurin is reduced to fluorescent resorufin, in cell work by metabolically active cells.)
Another data set has as its system Coxsackievirus. Kind of data set: Antiviral activity against Coxsackievirus assessed as inhibition of virus-induced cytopathic effect by cell-based assay. The class given is functional, organism-based. The method, boiled down: (§2)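 EC50 taken as the compound concentration giving 50% inhibition of the virus-reduced cell signal, relative to uninfected cell controls.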

Data set [5] in a line: Selectivity index, ratio of CC50 for HeLa cells to EC50 for Human respiratory syncytial virus. The class given is toxicity, cell-based. The conditions noted are these: read-out: Ratio CC50/EC50. The method, boiled down:
as §1

The nature of data set [6]: Selectivity index, ratio of CC50 for host cell to EC50 for Coxsackievirus. The method, boiled down: (§3)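 SI calculated as CC50/EC50. CC50 is the 50% cytotoxic concentration in host cells. EC50 is the concentration giving 50% inhibition of the virus-reduced signal versus uninfected cell controls.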
Data set [7] in a line: Cytotoxicity against human HeLa cells by luminescence assay. The class given is cell-based.
Data set [8] in a line: Selectivity index, ratio of CC50 for host cell to EC50 for Chikungunya virus. The method, boiled down: as §3
In a further data set the test system is Human orthopneumovirus. As to the kind of experiment: Antiviral activity against Human respiratory syncytial virus infected in HeLa cells. In kind it is functional, organism-based.
The next data set has as its system Chikungunya virus. Kind of data set: Antiviral activity against Chikungunya virus assessed as inhibition of virus-induced cytopathic effect by cell-based assay. The class given is functional. The method, boiled down:
as §2

Data set [9] can be described thus: Cytotoxicity human HEL299 cells by resazurin assay. In kind it is cell-based, HEL 299.
The subject of another data set is Cytomegalovirus. Kind of data set: Antiviral activity against Cytomegalovirus infected in human Hel299 cells. In kind it is functional, organism-based. The conditions noted are these: Human betaherpesvirus 5, HEL 299.
The nature of data set [10]: Selectivity index, ratio of CC50 for Hel299 cells to EC50 for Cytomegalovirus. The class given is toxicity, cell-based. The following applies: human, read-out: Ratio CC50/EC50. The method, boiled down: as §1

On to `O=C1[C@@H](Oc2ccccc2)[C@@H](c2ccccc2)N1CCn1cnc2c(NCc3ccccc3)ncnc21` (relative stereo), for which the result (with Hepatitis C virus; in the data set on dengue virus type 2; in [1]; in data set [2]) was inactive.
What is called EC50 is the concentration at which the effect is half-maximal. By CC50 is commonly meant the concentration that lowers cell viability or growth by half. Read a low CC50 as greater toxicity to the cells. As to `O=C1[C@@H](OCc2ccccc2)[C@@H](c2ccccc2)N1CCn1cnc2c(NCc3ccccc3)ncnc21` (relative stereo), the outcome (in the data set with Hepatitis C virus; with dengue virus type 2; in data set [1]; in data set [2]) was inactive. Also, the selectivity ratio in data set [3] was 4.52. The compound also returned an EC50 in the data set with Hepatitis B virus of 11.1 µM. Moreover, the CC50 in data set [4] was > 50 µM.
With `O=C1[C@@H](Oc2ccccc2)[C@@H](c2ccccc2)N1CCCn1cnc2c(NCc3ccccc3)ncnc21` (relative stereo), the result (in the data set with Hepatitis C virus; in the data set with dengue virus type 2; in data set [1]; in [2]) was inactive. For the same compound, the EC50 in the data set with Coxsackievirus is 3.56 µM; in the data set with Human orthopneumovirus, 8.05 µM; in the data set with Chikungunya virus it was 17.1 µM. The selectivity ratio in [5] was 5.79. The “Ratio CC50/EC50” value in data set [6] is given as >28.09; in [8], >5.75. This compound returned a CC50 in data set [7] of 46.6 µM.
For `CCCN[C@H](c1ccccc1)[C@H](CO)CCCn1cnc2c(NCc3ccccc3)ncnc21` (relative stereo), the result (in the data set on Hepatitis C virus; with dengue virus type 2; in data set [1]; in data set [2]) was inactive.
In the case of `OC[C@@H](Oc1ccccc1)[C@H](NCCn1cnc2c(NCc3ccccc3)ncnc21)c1ccc(Cl)cc1` (relative stereo), the outcome (in the data set on Hepatitis C virus; in the data set on dengue virus type 2; in data set [1]; in [2]) was inactive. Moreover, the selectivity ratio amounted to 9.19 in data set [3] and 4.29 in [5]. Also, the CC50 in data set [7] stood at 8.23 µM; in data set [4], 31.9 µM. Further, the “Ratio CC50/EC50” value in [8] turned out to be 6.19. Further, the EC50 stood at 1.92 µM in the data set on Human orthopneumovirus, 3.47 µM in the data set on Hepatitis B virus and 11.5 µM in the data set on Chikungunya virus.
As for `O=C1[C@@H](Oc2ccccc2)[C@@H](c2ccc(Cl)cc2)N1CCn1cnc2c(NCc3ccccc3)ncnc21` (relative stereo), the outcome (in the data set on Hepatitis C virus; with dengue virus type 2; in data set [1]; in [2]) was inactive.
Turning to `CC(C)N1C(=O)[C@H](CCCn2cnc3c(NCc4ccccc4)ncnc32)[C@H]1c1ccccc1F` (relative stereo), the outcome (in the data set on Hepatitis C virus; in the data set on dengue virus type 2; in [1]; in data set [2]) was inactive. The selectivity ratio in [5] stood at 9.71. Moreover, the CC50 in data set [7] was 75.6 µM. The concentration for a half-maximal effect (EC50) with Human orthopneumovirus came to 7.79 µM.
Turning to `OC[C@@H](OCc1ccccc1)[C@H](NCCCn1cnc2c(NCc3ccccc3)ncnc21)c1ccc(Cl)cc1Cl` (relative stereo), the result (in the data set on Hepatitis C virus; with dengue virus type 2; in [1]; in data set [2]) was inactive.
On to `CC(C)N1C(=O)[C@H](CCn2cnc3c(NCc4ccccc4)ncnc32)[C@H]1c1ccccc1` (relative stereo), for which the result (in the data set on Hepatitis C virus; in the data set on dengue virus type 2; in data set [1]; in data set [2]) was inactive.
`COc1ccccc1[C@@H]1[C@H](Oc2ccccc2)C(=O)N1CCn1cnc2c(NCc3ccccc3)ncnc21` (relative stereo): the outcome (with Hepatitis C virus; in the data set on dengue virus type 2; in data set [1]; in data set [2]) was inactive. The “Ratio CC50/EC50” value in data set [8] is given as 4.53. Further, the EC50 with Chikungunya virus was determined as 13 µM.
For `O=C1[C@H](CCn2cnc3c(OCc4ccccc4)ncnc32)[C@@H](c2ccccc2)N1Cc1ccccc1`, the result (in the data set on Hepatitis C virus; in the data set on dengue virus type 2; in data set [1]; in [2]) was inactive.
With `CO[C@H](CO)[C@H](NCCCn1cnc2c(NCc3ccccc3)ncnc21)c1ccc(C(C)C)cc1` (relative stereo), the result (in the data set with Hepatitis C virus; in the data set on dengue virus type 2; in data set [1]; in data set [2]) was inactive.
`O=C1[C@@H](Oc2ccccc2)[C@@H](c2ccccc2)N1CCCn1cnc2c(OCc3ccccc3)ncnc21` (relative stereo): the CC50 in data set [9] amounted to 70.8 µM. Also, the result (with Hepatitis C virus; with dengue virus type 2; in data set [1]; in [2]) was inactive. Also, the EC50 in the data set on Coxsackievirus was determined as 2.94 µM; with Cytomegalovirus, 17.2 µM. The “Ratio CC50/EC50” value in data set [6] is >34.05. Moreover, in data set [10], the selectivity ratio was determined as 4.13.
Turning to `OC[C@@H](Oc1ccccc1)[C@H](NCCCn1cnc2c(NCc3ccccc3)ncnc21)c1ccccc1` (relative stereo), the result (in the data set on Hepatitis C virus; in the data set on dengue virus type 2; in data set [1]; in data set [2]) was inactive.
Consider `CC(C)N[C@H](c1ccccc1)[C@H](CO)CCn1cnc2c(NCc3ccccc3)ncnc21` (relative stereo), for which the result (in the data set with Hepatitis C virus; in the data set on dengue virus type 2; in [1]; in [2]) was inactive.
Take `CC(C)N[C@H](c1ccccc1F)[C@H](CO)CCCn1cnc2c(NCc3ccccc3)ncnc21` (relative stereo): the outcome (in the data set with Hepatitis C virus; in the data set with dengue virus type 2; in data set [1]; in [2]) was inactive. Moreover, the selectivity ratio in [5] was > 4.25. Moreover, the CC50 in data set [7] was > 100 µM. The same compound registered an EC50 with Human orthopneumovirus of 23.6 µM.
Take `CO[C@@H]1C(=O)N(CCCn2cnc3c(NCc4ccccc4)ncnc32)[C@@H]1c1ccc(C(C)C)cc1` (relative stereo): the result (in the data set with Hepatitis C virus; in the data set on dengue virus type 2; in data set [1]; in data set [2]) was inactive.
As to `CCCN1C(=O)[C@H](CCCn2cnc3c(NCc4ccccc4)ncnc32)[C@H]1c1ccccc1` (relative stereo), half-maximal cytotoxicity in [9] (CC50) was put at 30.7 µM. Further, the outcome (with Hepatitis C virus; in the data set on dengue virus type 2; in data set [1]; in [2]) was inactive. Further, the EC50 with Coxsackievirus turned out to be 2.77 µM; with Cytomegalovirus it was 7.16 µM. In addition, the “Ratio CC50/EC50” value in data set [6] came to 17.11. In addition, in data set [10], the selectivity ratio turned out to be 4.29.
In the case of `O=C1[C@@H](OCc2ccccc2)[C@@H](c2ccc(Cl)cc2Cl)N1CCCn1cnc2c(NCc3ccccc3)ncnc21` (relative stereo), the outcome (with Hepatitis C virus; with dengue virus type 2; in data set [1]; in [2]) was inactive. The selectivity ratio in [5] was determined as 17.9. In addition, the CC50 in [7] amounted to 40.1 µM. In the data set on Human orthopneumovirus, the EC50 came to 2.24 µM.
Take `CC(C)N1C(=O)[C@H](CCn2cnc3c(OCc4ccccc4)ncnc32)[C@H]1c1ccccc1` (relative stereo): the outcome (in the data set on Hepatitis C virus; in the data set on dengue virus type 2; in data set [1]; in data set [2]) was inactive. Besides, the EC50 in the data set with Coxsackievirus worked out at 4.17 µM. In addition, the “Ratio CC50/EC50” value in data set [6] came out at 11.55.
